# Data as given in ChEMBL document CHEMBL2203173 (J Med Chem, 2012).
# The source made the active and inactive calls. No cut-off for these calls is given here.
# Key:
# [1] = system: SK-N-MC; assay: Antiproliferative activity at human SK-N-MC cells after 72 hrs by MTT assay; type: functional, cell-based
# [2] = system: SK-N-MC; assay: Ratio of Dp4mT IC50 to compound IC50 for human SK-N-MC cells; type: functional
# [3] = system: A549; assay: Ratio of compound IC50 to Dp44mT IC50 for human A549 cells; type: functional
# [4] = system: DMS-53; assay: Antiproliferative activity at human DMS53 cells after 72 hrs by MTT assay; type: functional, cell-based
# [5] = system: MRC5; assay: Antiproliferative activity at human MRC5 cells after 72 hrs by MTT assay; type: functional, cell-based; details: MRC5, 72 h
# [6] = system: SK-N-MC; assay: Inhibition to 59Fe uptake from 59Fe-transferrin in human SK-N-MC cells at 25 uM after 3 hrs; type: functional; parameters: scale not given: the % may be the effect or the level left
# Outline: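 SK-N-MC cells labeled with 59Fe-transferrin (0.75 μM) for 3 h/37 °C with or without chelators (25 μM). Cells washed four times on ice with ice-cold PBS. Internalized 59Fe separated with Pronase (1 mg/mL) and expressed as % of control. Mean ± SD of three experiments.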
# [7] = system: SK-N-MC; assay: Induction of 59Fe mobilization in human SK-N-MC cells at 25 uM after 3 hrs by gamma-scintillation counter; type: functional
# Outline: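 SK-N-MC cells prelabeled with 59Fe-transferrin (0.75 μM) for 3 h/37 °C, then washed four times on ice with ice-cold PBS. Cells reincubated with or without chelators (25 μM) for 3 h/37 °C. Released 59Fe given as % of cellular 59Fe. Mean ± SD of three experiments.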
# [8] = system: A549; assay: Antiproliferative activity at human A549 cells after 72 hrs by MTT assay; type: functional, cell-based; details: Homo sapiens, A549, 72 h
# [9] = system: Mus musculus; assay: Toxicity in BALB/c nu/nu mouse xenografted with human DMS53 cells assessed as hepatocellular necrosis at 3 mg/kg, iv administered for 5 days a week measured after 21 days by hematoxylin and eosin staining method; type: organism-based, DMS-53; parameters: dose 3 mg/kg, route intravenous; details: in vivo, 504 h
# Outline: (§1)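 Nude mice with DMS-53 xenografts dosed by tail-vein iv injection in 30% propylene glycol/saline, starting at 100 mm3 tumour volume, 5 days/week for 21 days. Spleen, kidney, liver, heart, lungs and brain were stained with H&E, Perls' (Fe loading) and Gomori Trichrome (fibrosis) by standard methods, and an independent veterinary pathologist examined them.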
# [10] = system: Mus musculus; assay: Toxicity in BALB/c nu/nu mouse xenografted with human DMS53 cells assessed as change in brain histology at 0.75 mg/kg, iv administered for 5 days a week measured after 21 days by hematoxylin and eosin staining method; type: organism-based, DMS-53; parameters: dose 0.75 mg/kg, route intravenous; details: in vivo, 504 h
# Outline: (§2)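 DMS-53 xenograft nude mice, dosed from 100 mm3 tumor volume. Reference chelator given iv via tail vein as the base form, 5 days/week for 21 days, vehicle 30% propylene glycol/saline. Organs taken at sacrifice on day 21, stained with H&E, Perls' and Gomori Trichrome, and examined by an independent veterinary pathologist.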
# [11] = system: Mus musculus; assay: Toxicity in BALB/c nu/nu mouse xenografted with human DMS53 cells assessed as vacuolation at 0.75 mg/kg, iv administered for 5 days a week measured after 21 days by hematoxylin and eosin staining method; type: organism-based, DMS-53; parameters: dose 0.75 mg/kg, route intravenous; details: in vivo, 504 h; outline: as §1
# [12] = system: DMS-53; assay: Antitumor activity against human DMS53 cells xenografted BALB/c nu/nu mouse assessed as reduction of tumor volume at 0.75 mg/kg, iv administered for 5 days a week measured after 21 days (RVb = 922 94 mm'3); type: functional, organism-based; parameters: dose 0.75 mg/kg
# Outline: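 Nude mice bearing DMS-53 xenografts began dosing once tumors reached 100 mm3. Agents given iv by tail vein 5 days/week in vehicle of 30% propylene glycol/saline, with vehicle controls. Net tumor volume followed for 21 days. Mice sacrificed on day 21 and tumors excised and wet-weighed.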
# [13] = system: Mus musculus; assay: Toxicity in BALB/c nu/nu mouse xenografted with human DMS53 cells assessed as change in RBC count at 0.75 mg/kg, iv administered for 5 days a week measured after 21 days; type: organism-based, DMS-53; parameters: dose 0.75 mg/kg, route intravenous; details: in vivo, 504 h
# [14] = system: Mus musculus; assay: Toxicity in BALB/c nu/nu mouse xenografted with human DMS53 cells assessed as cardiac fibrosis at 0.75 mg/kg, iv administered for 5 days a week measured after 21 days by […]; type: organism-based, Heart, DMS-53; parameters: dose 0.75 mg/kg, route intravenous; details: in vivo, 504 h
# Outline: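 DMS-53 xenograft nude mice given agents iv by tail vein 5 days/week in 30% propylene glycol/saline for 21 days. At sacrifice, heart sections were stained with Gomori Trichrome to detect fibrosis. Spleen, kidney, liver, heart, lungs and brain were also stained with H&E and Perls' and examined by an independent veterinary pathologist.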
# [15] = system: Mus musculus; assay: Toxicity in BALB/c nu/nu mouse xenografted with human DMS53 cells assessed as hepatocellular fibrosis at 0.75 mg/kg, iv administered for 5 days a week measured after 21 days by hematoxylin and eosin staining method; type: organism-based, DMS-53; parameters: dose 0.75 mg/kg, route intravenous; details: in vivo, 504 h; outline: as §1
# [16] = system: Mus musculus; assay: Toxicity in human DMS53 cells xenografted BALB/c nu/nu mouse assessed as body weight change at 0.75 mg/kg, iv administered for 5 days a week measured after 21 days; type: organism-based, DMS-53; parameters: dose 0.75 mg/kg, route intravenous; details: in vivo, 504 h
# Outline: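 Body weights of DMS-53 xenograft-bearing nude mice were followed over 21 days of iv tail-vein dosing, 5 days/week, in 30% propylene glycol/saline, beginning at 100 mm3 tumour volume. Values are the average body weight per group.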
# [17] = system: Mus musculus; assay: Toxicity in BALB/c nu/nu mouse xenografted with human DMS53 cells assessed as change in hemoglobin level at 0.75 mg/kg, iv administered for 5 days a week measured after 21 days; type: organism-based, DMS-53; parameters: dose 0.75 mg/kg, route intravenous; details: in vivo, 504 h
# Outline: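 DMS-53 xenografts in nude mice; dosing started at 100 mm3 tumor volume. Agents given iv via tail vein, 5 days/week for 21 days, vehicle 30% propylene glycol/saline, vehicle-treated controls. Mice sacrificed day 21. Body and organ weights and hematological indices recorded. Spleen, kidney, liver, heart, lungs and brain were stained with H&E, Perls' and Gomori Trichrome and read by an independent veterinary pathologist.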
# [18] = system: Mus musculus; assay: Toxicity in BALB/c nu/nu mouse xenografted with human DMS53 cells assessed as change in reticulocyte count at 0.75 mg/kg, iv administered for 5 days a week measured after 21 days; type: organism-based, DMS-53; parameters: dose 0.75 mg/kg, route intravenous; details: in vivo, 504 h
# Outline: (§3)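 Nude mice carrying DMS-53 xenografts (treatment from 100 mm3) received iv tail-vein doses in 30% propylene glycol/saline, 5 days/week for 21 days. Hematological indices (RBC, hemoglobin, hematocrit, reticulocytes, WBC, platelets) were then compared with vehicle controls.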
# [19] = system: Mus musculus; assay: Toxicity in BALB/c nu/nu mouse xenografted with human DMS53 cells assessed as change in lungs histology at 0.75 mg/kg, iv administered for 5 days a week measured after 21 days by hematoxylin and eosin staining method; type: organism-based, DMS-53; parameters: dose 0.75 mg/kg, route intravenous; details: in vivo, 504 h; outline: as §2
# [20] = system: Mus musculus; assay: Toxicity in BALB/c nu/nu mouse xenografted with human DMS53 cells assessed as change in hematopoetic cells in splenic red pulp at 0.75 mg/kg, iv administered for 5 days a week measured after 21 days by hematoxylin and eosin staining method; type: organism-based, DMS-53; parameters: dose 0.75 mg/kg, route intravenous; details: in vivo, 504 h; outline: as §2
# [21] = system: Mus musculus; assay: Toxicity in BALB/c nu/nu mouse xenografted with human DMS53 cells assessed as change in platelet count at 0.75 mg/kg, iv administered for 5 days a week measured after 21 days; type: organism-based, DMS-53; parameters: dose 0.75 mg/kg, route intravenous; details: in vivo, 504 h; outline: as §3
# [22] = system: Mus musculus; assay: Toxicity in BALB/c nu/nu mouse xenografted with human DMS53 cells assessed as change in organ weight at 0.75 mg/kg, iv administered for 5 days a week measured after 21 days; type: organism-based, DMS-53; parameters: dose 0.75 mg/kg, route intravenous; details: in vivo, 504 h
# Outline: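 DMS-53 xenograft-bearing nude mice, treatment started at 100 mm3 tumour volume: iv tail-vein dosing in 30% propylene glycol/saline, 5 days/week for 21 days. Organs were weighed at sacrifice and compared with vehicle-control mice.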
# [23] = system: Mus musculus; assay: Toxicity in BALB/c nu/nu mouse xenografted with human DMS53 cells assessed as hepatocellular necrosis at 0.75 mg/kg, iv administered for 5 days a week measured after 21 days by hematoxylin and eosin staining method; type: organism-based, DMS-53; parameters: dose 0.75 mg/kg, route intravenous; details: in vivo, 504 h; outline: as §1
smiles,measurement,setting,value
CCN(CC)C(=S)N/N=C(\c1ccccc1)c1ccccn1,IC50,[1],11 nM
CN(C(=S)NN=C(c1ccccn1)c1ccccn1)C1CCCCC1,Ratio IC50,[2],23
same,Ratio IC50,[3],5
same,IC50,[1],13 nM
same,IC50,[4]; dms-53,8 nM
O=C(N/N=C/c1c(O)ccc2ccccc12)c1ccncc1,IC50,[5],> 10000 nM
same,IC50,[1],1100 nM
same,Activity,[6],5.3%
same,IC50,"[4]; Homo sapiens, DMS-53, 72 h",1100 nM
same,Activity,[7],44.9%
same,IC50,[8],2200 nM
CN(C)C(=S)NN=C(c1ccccn1)c1ccccn1,IC50,[5],> 10000 nM
same,Activity,[6],3.5%
same,Activity,[9],Non-toxic
same,IC50,"[4]; Homo sapiens, DMS-53, 72 h",10 nM
same,Activity,[10],Non-toxic
same,Activity,[11],Toxic
same,Activity,[12],Active
same,Activity,[7],45%
same,Activity,[13],Non-toxic
same,Activity,[14],Toxic
same,Activity,[15],Non-toxic
same,Activity,[16],Non-toxic
same,Activity,[17],Non-toxic
same,Activity,[18],Non-toxic
same,Activity,[19],Non-toxic
same,Activity,[20],Non-toxic
same,Activity,[21],Non-toxic
same,Activity,[22],Non-toxic
same,IC50,[8],20 nM
same,Activity,[23],Non-toxic
